Laboratory results from ChEMBL document CHEMBL1122368, “Synthesis and antihypertensive activity of some new quinazoline derivatives” (1983).

What follows are molecules tested on Rattus norvegicus (assay: Antihypertensive activity as fall in systolic blood pressure after 3 hr of 10 uM/kg po dosing in Spontaneously hypertensive rats.). Details: not given.
Assay type: functional, Artery
How it was run: (§1)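 Conscious spontaneously hypertensive rats dosed by gavage, about 1 mL/rat. Systolic pressure recorded by tail-cuff after warming the rats 30 min at 36 °C. Fall in systolic BP (mmHg) read versus control values; listed values are significant decreases (p ≤ 0.05), otherwise marked NS. Baseline systolic pressure 175–190 mmHg across experiments.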

| SMILES | Decrease in SBP |
| --- | --- |
| COc1cc2nc(N3CCN(C(=O)c4ccco4)CC3)nc(N)c2cc1OC [PRAZOSIN] | 36 mmHg |
| COc1cc2nc(N3CCC(C(=O)C4CCCC4)CC3)nc(N)c2cc1OC.Cl | 54 mmHg |
| COc1cc2nc(N3CCC(C(=O)C4CCCCC4)CC3)nc(N)c2cc1OC.Cl | 54 mmHg |

Each molecule was assayed on Rattus norvegicus (assay: Antihypertensive activity as fall in systolic blood pressure after 1 hr of 10 uM/kg po dosing in Spontaneously hypertensive rats;NS means nonsignificant change in blood pressure.). Details: Artery.
Assay type: functional, organism-based
How it was run: as §1

| SMILES | Decrease in SBP |
| --- | --- |
| COc1cc2nc(N3CCC(C(=O)C4CCCCC4)CC3)nc(N)c2cc1OC.Cl | Not significant |

What follows are molecules tested on Rattus norvegicus (assay: Hypotensive activity in anesthetized rats, dose that produced a 30% fall in mean blood pressure after 30 minutes). Details: not given.
Assay type: functional
How it was run: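 Normotensive rats under urethane anaesthesia, arterial pressure recorded, femoral vein cannulated. Dosing iv in rising doses (0.01, 0.1, 1, 10 μmol/kg) at 30-min intervals, 1 mL/kg over 2 min; solvent controls; colonic temperature 38.0 ± 0.3 °C. Fall in pressure read 30 min after injection. ED30 is the dose (μmol/kg) giving a 30% fall in mean blood pressure.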

| SMILES | ED30 |
| --- | --- |
| COc1cc2nc(N3CCC(C(=O)N4CCCC4)CC3)nc(N)c2cc1OC.Cl | 0.4 µM/kg |
| COc1cc2nc(N3CCN(C(=O)c4ccco4)CC3)nc(N)c2cc1OC [PRAZOSIN] | 0.03 µM/kg |
| COc1cc2nc(N3CCC(C(=O)C4CCCC4)CC3)nc(N)c2cc1OC.Cl | 0.09 µM/kg |
| COc1cc2nc(N3CCC(C(=O)C4CCCCC4)CC3)nc(N)c2cc1OC.Cl | 0.1 µM/kg |

Each molecule was assayed on Rattus norvegicus (assay: Antihypertensive activity as fall in systolic blood pressure after 1 h of 3 umol/kg po dosing in Spontaneously hypertensive rats.). Details: not given.
Assay type: functional, Artery
How it was run: as §1

| SMILES | Decrease in SBP |
| --- | --- |
| COc1cc2nc(N3CCC(C(=O)C4CCCC4)CC3)nc(N)c2cc1OC.Cl | 34 mmHg |

The molecules below were run on Rattus norvegicus (assay: Antihypertensive activity as fall in systolic blood pressure after 3 h of 0.3 umol/kg po dosing in Spontaneously hypertensive rats.). Details: not given.
Assay type: functional, Artery
How it was run: as §1

| SMILES | Decrease in SBP |
| --- | --- |
| COc1cc2nc(N3CCC(C(=O)C4CCCC4)CC3)nc(N)c2cc1OC.Cl | 11 mmHg |

The molecules below were run on Rattus norvegicus (assay: Antihypertensive activity as fall in systolic blood pressure after 1 hr of 1 uM/kg po dosing in Spontaneously hypertensive rats.). Details: not given.
Assay type: functional, Artery
How it was run: as §1

| SMILES | Decrease in SBP |
| --- | --- |
| COc1cc2nc(N3CCN(C(=O)c4ccco4)CC3)nc(N)c2cc1OC [PRAZOSIN] | 29 mmHg |

Each molecule was assayed on Rattus norvegicus (assay: Antihypertensive activity as fall in systolic blood pressure after 5 h of 100 umol/kg po dosing in Spontaneously hypertensive rats.). Details: not given.
Assay type: functional, Artery
How it was run: as §1

| SMILES | Decrease in SBP |
| --- | --- |
| COc1cc2nc(N3CCN(C(=O)c4ccco4)CC3)nc(N)c2cc1OC [PRAZOSIN] | 26 mmHg |

These molecules were tested on Rattus norvegicus (assay: Antihypertensive activity as fall in systolic blood pressure after 3 h of 3 umol/kg po dosing in Spontaneously hypertensive rats.). Details: not given.
Assay type: functional, Artery
How it was run: as §1

| SMILES | Decrease in SBP |
| --- | --- |
| COc1cc2nc(N3CCC(C(=O)C4CCCC4)CC3)nc(N)c2cc1OC.Cl | 34 mmHg |

What follows are molecules tested on Rattus norvegicus (assay: Antihypertensive activity as fall in systolic blood pressure after 1 h of 0.3 umol/kg po dosing in Spontaneously hypertensive rats;NS means nonsignificant change in blood pressure.). Details: Artery.
Assay type: functional, organism-based
How it was run: as §1

| SMILES | Decrease in SBP |
| --- | --- |
| COc1cc2nc(N3CCC(C(=O)C4CCCC4)CC3)nc(N)c2cc1OC.Cl | Not significant |

Each molecule was assayed on Rattus norvegicus (assay: Antihypertensive activity as fall in systolic blood pressure after 1 hr of 10 uM/kg po dosing in Spontaneously hypertensive rats.). Details: not given.
Assay type: functional, Artery
How it was run: as §1

| SMILES | Decrease in SBP |
| --- | --- |
| COc1cc2nc(N3CCN(C(=O)c4ccco4)CC3)nc(N)c2cc1OC [PRAZOSIN] | 38 mmHg |
| COc1cc2nc(N3CCC(C(=O)C4CCCC4)CC3)nc(N)c2cc1OC.Cl | 45 mmHg |

The molecules below were run on Rattus norvegicus (assay: Antihypertensive activity as fall in systolic blood pressure after 1 h of 1 umol/kg po dosing in Spontaneously hypertensive rats.). Details: not given.
Assay type: functional, Artery
How it was run: as §1

| SMILES | Decrease in SBP |
| --- | --- |
| COc1cc2nc(N3CCC(C(=O)C4CCCC4)CC3)nc(N)c2cc1OC.Cl | 18 mmHg |
| COc1cc2nc(N3CCC(C(=O)C4CCCCC4)CC3)nc(N)c2cc1OC.Cl | 15 mmHg |

Each molecule was assayed on Rattus norvegicus (assay: Antihypertensive activity as fall in systolic blood pressure after 5 h of 1 umol/kg po dosing in Spontaneously hypertensive rats;NS means nonsignificant change in blood pressure.). Details: Artery.
Assay type: functional, organism-based
How it was run: as §1

| SMILES | Decrease in SBP |
| --- | --- |
| COc1cc2nc(N3CCC(C(=O)C4CCCCC4)CC3)nc(N)c2cc1OC.Cl | Not significant |

The molecules below were run on Rattus norvegicus (assay: Antihypertensive activity as fall in systolic blood pressure after 5 h of 0.3 umol/kg po dosing in Spontaneously hypertensive rats.). Details: not given.
Assay type: functional, Artery
How it was run: as §1

| SMILES | Decrease in SBP |
| --- | --- |
| COc1cc2nc(N3CCC(C(=O)C4CCCC4)CC3)nc(N)c2cc1OC.Cl | 11 mmHg |

These molecules were tested on Rattus norvegicus (assay: Antihypertensive activity as fall in systolic blood pressure after 3 hr of 1 umol/kg po dosing in Spontaneously hypertensive rats.). Details: not given.
Assay type: functional, Artery
How it was run: as §1

| SMILES | Decrease in SBP |
| --- | --- |
| COc1cc2nc(N3CCC(C(=O)C4CCCC4)CC3)nc(N)c2cc1OC.Cl | 20 mmHg |
| COc1cc2nc(N3CCC(C(=O)C4CCCCC4)CC3)nc(N)c2cc1OC.Cl | 20 mmHg |

The molecules below were run on Rattus norvegicus (assay: Antihypertensive activity as fall in systolic blood pressure after 1 h of 100 umol/kg po dosing in Spontaneously hypertensive rats.). Details: not given.
Assay type: functional, Artery
How it was run: as §1

| SMILES | Decrease in SBP |
| --- | --- |
| COc1cc2nc(N3CCN(C(=O)c4ccco4)CC3)nc(N)c2cc1OC [PRAZOSIN] | 38 mmHg |

The molecules below were run on Rattus norvegicus (assay: Antihypertensive activity as fall in systolic blood pressure after 5 hr of 3 umol/kg po dosing in Spontaneously hypertensive rats.). Details: not given.
Assay type: functional, Artery
How it was run: as §1

| SMILES | Decrease in SBP |
| --- | --- |
| COc1cc2nc(N3CCC(C(=O)C4CCCC4)CC3)nc(N)c2cc1OC.Cl | 35 mmHg |

These molecules were tested on Rattus norvegicus (assay: Antihypertensive activity as fall in systolic blood pressure after 3 hr of 1 uM/kg po dosing in Spontaneously hypertensive rats.). Details: not given.
Assay type: functional, Artery
How it was run: as §1

| SMILES | Decrease in SBP |
| --- | --- |
| COc1cc2nc(N3CCN(C(=O)c4ccco4)CC3)nc(N)c2cc1OC [PRAZOSIN] | 30 mmHg |

What follows are molecules tested on Rattus norvegicus (assay: Antihypertensive activity as fall in systolic blood pressure after 5 hr of 1 uM/kg po dosing in Spontaneously hypertensive rats.). Details: not given.
Assay type: functional, Artery
How it was run: as §1

| SMILES | Decrease in SBP |
| --- | --- |
| COc1cc2nc(N3CCN(C(=O)c4ccco4)CC3)nc(N)c2cc1OC [PRAZOSIN] | 26 mmHg |

The molecules below were run on Rattus norvegicus (assay: Antihypertensive activity as fall in systolic blood pressure after 5 hr of 1 umol/kg po dosing in Spontaneously hypertensive rats.). Details: not given.
Assay type: functional, Artery
How it was run: as §1

| SMILES | Decrease in SBP |
| --- | --- |
| COc1cc2nc(N3CCC(C(=O)C4CCCC4)CC3)nc(N)c2cc1OC.Cl | 21 mmHg |

These molecules were tested on Rattus norvegicus (assay: Antihypertensive activity as fall in systolic blood pressure after 5 hr of 10 uM/kg po dosing in Spontaneously hypertensive rats.). Details: not given.
Assay type: functional, Artery
How it was run: as §1

| SMILES | Decrease in SBP |
| --- | --- |
| COc1cc2nc(N3CCN(C(=O)c4ccco4)CC3)nc(N)c2cc1OC [PRAZOSIN] | 34 mmHg |
| COc1cc2nc(N3CCC(C(=O)C4CCCC4)CC3)nc(N)c2cc1OC.Cl | 50 mmHg |
| COc1cc2nc(N3CCC(C(=O)C4CCCCC4)CC3)nc(N)c2cc1OC.Cl | 51 mmHg |

What follows are molecules tested on Rattus norvegicus (assay: Antihypertensive activity as fall in systolic blood pressure after 3 hr of 100 umol/kg po dosing in Spontaneously hypertensive rats.). Details: not given.
Assay type: functional, Artery
How it was run: as §1

| SMILES | Decrease in SBP |
| --- | --- |
| COc1cc2nc(N3CCN(C(=O)c4ccco4)CC3)nc(N)c2cc1OC [PRAZOSIN] | 30 mmHg |

Each molecule was assayed on Rattus norvegicus (assay: Hypotensive activity in anesthetized rats, dose that produced a 30% fall in mean blood pressure). Details: not given.
Assay type: functional
How it was run: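 Normotensive rats under urethane anaesthesia, arterial pressure recorded, femoral vein cannulated. Dosing iv in rising doses (0.01, 0.1, 1, 10 μmol/kg) at 30-min intervals, 1 mL/kg over 2 min; solvent-treated controls. Colonic temperature held at 38.0 ± 0.3 °C. Effect read at its maximum, 1–5 min after injection. ED30 is the dose (μmol/kg) giving a 30% fall in mean blood pressure.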

| SMILES | ED30 |
| --- | --- |
| COc1cc2nc(N3CCC(C(=O)N4CCCC4)CC3)nc(N)c2cc1OC.Cl | 0.2 µM/kg |
| COc1cc2nc(N3CCN(C(=O)c4ccco4)CC3)nc(N)c2cc1OC [PRAZOSIN] | 0.01 µM/kg |
| COc1cc2nc(N3CCC(C(=O)C4CCCC4)CC3)nc(N)c2cc1OC.Cl | 0.06 µM/kg |
| COc1cc2nc(N3CCC(C(=O)C4CCCCC4)CC3)nc(N)c2cc1OC.Cl | 0.07 µM/kg |
